In PMC10785272 (ACS Omega, 2023):

How the values were obtained:
[1] = test system: HeLa cells; test: In vitro cytotoxicity MTS assay with HeLa cells; assay type: cell-based, human; conditions: HeLa cell line, 48 h incubation, mean ± SD (n = 3)
How it was run: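 HeLa cells were grown in EMEM with 10% FBS, nonessential amino acids and sodium pyruvate at 37 °C in 5% CO2. They were seeded at 40000 cells/well and left 24 h, then exposed 48 h to freshly prepared medium holding test compound over 0–100 or 0–1000 µM. MTS was added for 3 h and absorbance read at 490 nm. IC50 was obtained by curve fitting; runs were in triplicate.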

[2] = In vitro stability of FGC-Pt in mouse plasma; assay type: in vitro ADME; conditions: 37 °C
How it was run: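 Test compound (2.4 mg) was mixed with purchased mouse plasma (160 µL) and held at 37 °C for 0, 2, 4 and 6 h. Each mixture was diluted with saline, filtered and analysed by HPLC on a Sugar-D column with a water/methanol linear gradient at 0.5 mL/min, with UV detection at 220 nm. Results are mean ± SD, n = 3.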

[3] = test system: A549 cell-bearing mice; test: In vivo biodistribution; set-up: species or system mouse; conditions: 4 mg of Pt/kg tail vein; for ratio of platinum concentration tumor/blood / ratio of platinum concentration tumor/bone / ratio of platinum concentration tumor/kidney / ratio of platinum concentration tumor/liver / ratio of platinum concentration tumor/muscle: A549 cell-bearing mice; for platinum accumulation in tumors: ICP-MS, mean ± SD (n = 4)
How it was run: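 Male BALB/c nu/nu mice (5 weeks old, quarantined 1 week) received 1 × 10^7 A549 cells s.c. into the right shoulder. At 50 mm3 tumour volume, mice got 4 mg Pt/kg by tail vein in freshly prepared saline (n = 4/group). At 24 and 48 h, Pt in tumour, muscle, bone, blood, liver and kidney was measured by ICP-MS after acid digestion. Values are ng Pt/g tissue and tumour/organ concentration ratios.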

[4] = test system: A549 cell-bearing mice; test: In vivo assessment of antitumor effect and toxicity in A549 cell-bearing mice; set-up: species or system mouse; conditions: 2.7 mg of Pt/kg i.v. on days 1, 8, 15, 22; n = 6

Substance: cis-Dichloro [(2-Fluoro-α-D-glucopylanosidyl)propane-1,3-diamine] Platinum [FGC-Pt]
- IC50 [1]: 447 ± 99 µM
- half-life in mouse plasma [2]: approximately 2 h
- ratio of platinum concentration tumor/blood ([3]; 24 h post-injection): 11.07
- ratio of platinum concentration tumor/bone ([3]; 24 h post-injection): 2.93
- ratio of platinum concentration tumor/kidney ([3]; 24 h post-injection): 0.29
- ratio of platinum concentration tumor/liver ([3]; 24 h post-injection): 0.50
- ratio of platinum concentration tumor/muscle ([3]; 24 h post-injection): 3.64
- platinum accumulation in tumors ([3]; 24 h post-injection): 1058 ± 220 Pt ng/g tissue
- ratio of platinum concentration tumor/blood ([3]; 48 h post-injection): 14.37
- ratio of platinum concentration tumor/bone ([3]; 48 h post-injection): 3.03
- ratio of platinum concentration tumor/kidney ([3]; 48 h post-injection): 0.42
- ratio of platinum concentration tumor/liver ([3]; 48 h post-injection): 0.59
- ratio of platinum concentration tumor/muscle ([3]; 48 h post-injection): 4.09
- platinum accumulation in tumors ([3]; 48 h post-injection): 1055 ± 278 Pt ng/g tissue
- toxic side effects (body weight, loss of appetite, injection site) [4]: reduces toxicity compared to that of cisplatin
